This is an account of results in ChEMBL document CHEMBL4190381, “Biofilm inhibition and anti-Candida activity of a cationic lipo-benzamide molecule with twin-nonyl chain” (Bioorg Med Chem Lett, 2018).

In data set [1] the test system is Candida albicans. Briefly: Antifungal activity against Candida albicans ATCC 90028 planktonic cells assessed as inhibition of fungal growth incubated for 48 hrs by broth microdilution assay. The format is functional. The conditions noted are these: for MIC80: ATCC 90028, 48 h. Put shortly: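 Broth microdilution against planktonic C. albicans ATCC 90028. MIC is the lowest concentration giving […] relative to the growth control. Percent inhibition is taken against an untreated growth control and plotted versus concentration.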

Data set [2] deals with Candida albicans. As to the kind of experiment: Antifungal activity against Candida albicans SC5314 assessed as inhibition of fungal growth incubated for 48 hrs by broth microdilution assay. The data set is classed as functional. The conditions noted are these: SC5314, 48 h. Put shortly:
(§1)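 Broth microdilution against planktonic Candida cultures, with fluconazole as reference antifungal. MIC read as lowest concentration giving […] relative to a growth control without compound. Percentage inhibition versus growth control was plotted against concentration.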

For data set [3], the system named is Candida albicans. Briefly: Antifungal activity against Candida albicans Gu4 assessed as inhibition of fungal growth incubated for 48 hrs by broth microdilution assay. The settings on record: Gu4, 48 h. The format is functional. Put shortly:
as §1

Data set [4] has as its system Candida albicans. Briefly: Antifungal activity against Candida albicans Gu5 assessed as inhibition of fungal growth incubated for 48 hrs by broth microdilution assay. The format is functional. The conditions noted are these: Gu5, 48 h. Put shortly: as §1
Data set [5] has as its system Candida albicans. As to the kind of experiment: Antifungal activity against Candida albicans DSY294 assessed as inhibition of fungal growth incubated for 48 hrs by broth microdilution assay. The format is functional. The conditions noted are these: DSY294, 48 h. A digest of the protocol: as §1
The test system of data set [6] is Candida albicans. Briefly: Antifungal activity against Candida albicans DSY296 assessed as inhibition of fungal growth incubated for 48 hrs by broth microdilution assay. The format is functional. The settings on record: DSY296, 48 h. Put shortly:
as §1

A further data set relates to Nakaseomyces glabratus. As to the kind of experiment: Antifungal activity against Candida glabrata MTCC 3814 assessed as inhibition of fungal growth incubated for 48 hrs by broth microdilution assay. The data set is classed as functional. The settings on record: MTCC 3814, 48 h. Put shortly: as §1
The subject of a further data set is Pichia kudriavzevii. As to the kind of experiment: Antifungal activity against Candida krusei MTCC 9215 assessed as inhibition of fungal growth incubated for 48 hrs by broth microdilution assay. The format is functional. The settings on record: MTCC 9215, 48 h. A digest of the protocol: as §1
A further data set has as its system Candida parapsilosis. Briefly: Antifungal activity against Candida parapsilosis MTCC 7043 assessed as inhibition of fungal growth incubated for 48 hrs by broth microdilution assay. The format is functional. The settings on record: Lodderomyces parapsilosis, MTCC 7043, 48 h. Put shortly: as §1
In the next data set the test system is Candida tropicalis. As to the kind of experiment: Antifungal activity against Candida tropicalis MTCC 9038 assessed as inhibition of fungal growth incubated for 48 hrs by broth microdilution assay. The format is functional. The settings on record: MTCC 9038, 48 h. Put shortly:
as §1

The subject of data set [7] is Candida albicans. Briefly: Inhibition of adhesion of Candida albicans ATCC 90028 on polystyrene surface incubated for 90 mins by MTT assay. The data set is classed as functional, organism-based. A digest of the protocol: (§2)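 C. albicans ATCC 90028 cells adhered to polystyrene wells with test compound. Adhesion is quantified by MTT metabolic assay and expressed as percent inhibition versus an untreated growth control. Fluconazole is the reference, tested up to 25 µg ml-1.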

The subject of data set [8] is Candida albicans. Briefly: Inhibition of adhesion of Candida albicans ATCC 90028 on polystyrene surface at 12.5 ug/ml incubated for 90 mins by MTT assay. The format is functional. The conditions noted are these: ATCC 90028, 1.5 h. A digest of the protocol: as §2
For data set [9], the system named is Candida albicans. Briefly: Antibiofilm activity against Candida albicans ATCC 90028 grown on polystyrene surface assessed as inhibition of biofilm formation added immediately after cell adhesion by MTT assay. The data set is classed as functional. Put shortly: (§3)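 1x10^6 C. albicans ATCC 90028 cells allowed to grow and adhere in polystyrene-coated 96-well wells; compound added at different time points to cover adhesion, biofilm formation or mature biofilm stages. Inhibition quantified by MTT metabolic assay against untreated growth control. BIC80 and BEC80 taken as concentrations giving 80% inhibition of formation or of mature biofilm respectively.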

The test system of data set [10] is Candida albicans. Briefly: Antibiofilm eradication activity against Candida albicans ATCC 90028 grown on polystyrene surface assessed as inhibition of mature biofilm formation added 24 hrs after biofilm maturation and measured after 48 hrs by MTT assay. The data set is classed as functional. A digest of the protocol:
as §3

In data set [11] the test system is Candida albicans. Briefly: Toxicity in Candida albicans ATCC 90028 planktonic cells assessed as induction of protein release at 12.5 ug/ml incubated for 1 hr by spectrophotometry. The data set is classed as organism-based. A digest of the protocol: (§4)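 C. albicans cells incubated with increasing compound concentrations. Supernatant OD260 (nucleic acids) and OD280 (proteins) recorded to quantify macromolecule release on lysis.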

The test system of a further data set is Erythrocyte. As to the kind of experiment: Hemolytic activity in human erythrocytes assessed as induction of hemolysis incubated for 1 hr by spectrophotometry. The data set is classed as cell-based. Put shortly:
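Human erythrocytes incubated with a range of concentrations. Released hemoglobin is measured spectrophotometrically and expressed as percent hemolysis. 1% Triton X-100 gives 100% lysis, and a buffer-treated sample is the negative control. HC90 is the concentration lysing 90% of RBCs.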

Data set [12] in a line: Safety index, ratio of HC90 for hemolytic activity in human erythrocytes to MIC for antifungal activity against Candida albicans ATCC 90028 planktonic cells. The data set is classed as toxicity, cell-based.
For data set [13], the system named is Candida albicans. As to the kind of experiment: Toxicity in Candida albicans ATCC 90028 planktonic cells assessed as induction of nucleic acids release at 12.5 ug/ml incubated for 1 hr by spectrophotometry. The data set is classed as organism-based. Put shortly: as §4
For data set [14], the system named is Candida albicans. Briefly: Toxicity in Candida albicans ATCC 90028 planktonic cells assessed as induction of morphological changes at 3.1 ug/ml incubated for 24 hrs by scanning electron Microscopy. The data set is classed as organism-based. Put shortly: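 C. albicans ATCC 90028 cells incubated 24 h with 3.1 µg ml-1 compound. Surface morphology examined by scanning electron microscopy at 2500X and 5000X magnification against untreated cells.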

In data set [15] the test system is Candida albicans. As to the kind of experiment: Antibiofilm activity against Candida albicans ATCC 90028 grown on polystyrene surface assessed as inhibition of biofilm formation at 1.56 to 25 ug/ml added immediately after cell adhesion by bright-field microscopy. The format is functional, organism-based. A digest of the protocol:
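1x10^6 C. albicans ATCC 90028 cells allowed to adhere and grow in polystyrene 96-well wells; compound at 1.56, 3.12, 6.25, 12.5 and 25 µg ml-1; biofilm examined microscopically against an untreated growth control.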

The test system of data set [16] is Candida albicans. As to the kind of experiment: Inhibition of adhesion of Candida albicans ATCC 90028 on polystyrene surface up to 25 ug/ml incubated for 90 mins by MTT assay. The format is functional, organism-based. A digest of the protocol: as §3

SMILES strings stand for the structures. Converted amounts (≈) assume the structure as drawn. The source made the active and inactive calls. No cut-off for these calls is given here. Some results are limits rather than exact numbers.

As for `CCCCCCCC[N+](C)(CCCCCCCC)CCNC(=O)c1ccc(OC)cc1.[I-]`, in the data set on Candida albicans [1], the “growth inhibition (GI)” value was “Dose-dependent effect” and the MIC80 was no more than 6.2 µg/mL.
On the same counts, the results for `CCCCCCCCCCC[N+](C)(CCCCCCCCCCC)CCNC(=O)c1ccc(OC)cc1.[I-]` are “Dose-dependent effect” and no more than 3.1 µg/mL.
Consider `CCCCCCCCC[N+](C)(CCCCCCCCC)CCNC(=O)c1ccc(OC)cc1.[I-]`, for which the “growth inhibition (GI)” value in the data set on Candida albicans [1] is “Dose-dependent effect”. The MIC80 was 3.1 µg/mL in the data set with Candida albicans [1]; 1.5 µg/mL with Candida albicans [2]; 3.1 µg/mL in the data set with Candida albicans [3]; 3.1 µg/mL with Candida albicans [4]; 1.5 µg/mL with Candida albicans [5]; 1.5 µg/mL in the data set with Candida albicans [6]. In addition, the MIC80 in the data set with Nakaseomyces glabratus came out at 1.5 µg/mL; in the data set with Pichia kudriavzevii it was 1.5 µg/mL; in the data set with Candida parapsilosis, 1.5 µg/mL; in the data set with Candida tropicalis it was 0.7 µg/mL. The inhibition entry in the data set with Candida albicans [7] is “Dose-dependent effect”. In the data set with Candida albicans [8], this compound yielded an inhibition at 12.5 µg/mL of 90%. Also, the MBIC80 with Candida albicans [9] came out at 3.12 µg/mL. For the same compound, the MBEC80 in the data set on Candida albicans [10] was 12.5 µg/mL. Moreover, the Activity result with Candida albicans [11], with Candida albicans [13] and in the data set on Candida albicans [14] was “Non-Toxic” in each case. In addition, the HC90 in the data set with Erythrocyte is 12.5 µg/mL. Besides, in data set [12], the selectivity ratio worked out at 4. Besides, in the data set with Candida albicans [15], the outcome was Active.
`CCCCCCCCCC[N+](C)(CCCCCCCCCC)CCNC(=O)c1ccc(OC)cc1.[I-]`: in the data set on Candida albicans [1], the “growth inhibition (GI)” value was “Dose-dependent effect” and the MIC80 is no more than 6.2 µg/mL.
Regarding `OC(Cn1cncn1)(Cn1cncn1)c1ccc(F)cc1F` [FLUCONAZOLE], the MIC80 in the data set with Candida albicans [1] amounted to 4 µg/mL (≈ 13.1 µM); in the data set on Candida albicans [2], 2 µg/mL (≈ 6.53 µM); in the data set on Candida albicans [3] it was 4 µg/mL (≈ 13.1 µM); with Candida albicans [4] it was 128 µg/mL (≈ 418 µM); with Candida albicans [5] it was 4 µg/mL (≈ 13.1 µM); in the data set on Candida albicans [6] it was 128 µg/mL (≈ 418 µM). Moreover, the MIC80 turned out to be 4 µg/mL (≈ 13.1 µM) in the data set on Nakaseomyces glabratus, 64 µg/mL (≈ 209 µM) with Pichia kudriavzevii, 2 µg/mL (≈ 6.53 µM) in the data set on Candida parapsilosis and 4 µg/mL (≈ 13.1 µM) in the data set on Candida tropicalis. Besides, the inhibition entry with Candida albicans [16], in the data set on Candida albicans [9] and with Candida albicans [10] was “inactive” each time.
